The source made the active and inactive calls. The rule behind the calls is not given here.
What was measured:
[1] = Inhibition of hedgehog signaling pathway in mouse Light2 cells in Shh conditioned medium by Gli-luciferase reporter gene assay; assay type: cell-based
Procedure, shortened: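 Light II cells (NIH-3T3 stably transfected with Gli-responsive firefly luciferase and Renilla expression vector) stimulated with ShhN conditioned medium. This medium was collected from ShhN-transfected HEK293 cells kept in 0.1% FBS. Firefly luciferase normalized to Renilla. IC50 given as mean ± SD (nM) from three separate experiments.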

Mus musculus [2] = species on record: Mus musculus; test: Inhibition of hedgehog signaling pathway in mouse Light2 cells in Shh conditioned medium at 1 uM by Gli-luciferase reporter gene assay relative to control; assay type: cell-based
Homo sapiens [3] = species on record: Homo sapiens; test: Inhibition of TNFalpha-induced NFkappaB activation in HEK293 cells at 20 uM after 24 hrs by dual luciferase reporter gene assay; assay type: cell-based; details: 1 uM, in the assay text read “1 uM” for “20 uM”
Procedure, shortened: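 HEK293 cells carrying NF-κB firefly reporter plus Renilla, stimulated with TNF-α and treated for 24 h. Cells lysed for dual luciferase assay, firefly signal normalized to Renilla. Data given as mean ± SD.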

Mus musculus [4] = species on record: Mus musculus; test: Inhibition of hedgehog signaling pathway in mouse NIH/3T3 cells harboring sufu shRNA assessed as downregulation of Gli1 mRNA expression at 1 uM by RT-qPCR analysis; assay type: cell-based
Procedure, shortened: (§1)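 Sufu expression in NIH-3T3 cells was reduced by lentivirus carrying Sufu shRNA. Knockdown was checked by immunoblot of Sufu, with GAPDH as loading control, in lysates made in Tris pH 7.4/NaCl/NP-40 buffer with protease and phosphatase inhibitors. Gli1 and ptch1 mRNA were then measured in the knockdown cells by RT-qPCR.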

Mus musculus [5] = species on record: Mus musculus; test: Inhibition of hedgehog signaling pathway in mouse NIH/3T3 cells harboring sufu shRNA assessed as downregulation of ptch1 mRNA expression at 1 uM by RT-qPCR analysis; assay type: cell-based; procedure, shortened: as §1
Homo sapiens [6] = species on record: Homo sapiens; test: Inhibition of PGE2-stimulated TCF/LEF activity in human LS174T cells at 20 uM measured after 6 hrs by dual luciferase reporter gene assay; assay type: cell-based
Procedure, shortened: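 LS174T cells carrying TCF/LEF reporter, stimulated with PGE2 and treated for 6 h. Dual luciferase read-out, firefly normalized to Renilla. Data given as mean ± SD.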

Mus musculus [7] = species on record: Mus musculus; test: Inhibition of hedgehog signaling pathway in mouse NIH/3T3 cells assessed as downregulation of Shh-induced Gli1 mRNA expression levels at 100 nM after 36 hrs by RT-qPCR analysis; assay type: cell-based
Procedure, shortened: (§2)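 NIH-3T3 or C3H10T1/2 cells treated as indicated for 36 h, then collected for RT-qPCR of Gli1 and ptch1 mRNA. Data given as mean ± SD.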

Mus musculus [8] = species on record: Mus musculus; test: Inhibition of hedgehog signaling pathway in mouse C3H10T1/2 cells assessed as downregulation of Shh-induced Gli1 mRNA expression levels at 100 nM after 36 hrs by RT-qPCR analysis; assay type: cell-based; procedure, shortened: as §2
Mus musculus [9] = species on record: Mus musculus; test: Inhibition of hedgehog signaling pathway in mouse NIH/3T3 cells assessed as downregulation of Shh-induced ptch1 mRNA expression levels at 100 nM after 36 hrs by RT-qPCR analysis; assay type: cell-based; procedure, shortened: as §2
Mus musculus [10] = species on record: Mus musculus; test: Inhibition of hedgehog signaling pathway in mouse C3H10T1/2 cells assessed as downregulation of Shh-induced ptch1 mRNA expression levels at 100 nM after 36 hrs by RT-qPCR analysis; assay type: cell-based; procedure, shortened: as §2
Mus musculus [11] = species on record: Mus musculus; test: Inhibition of hedgehog signaling pathway in mouse NIH/3T3 cells harboring sufu shRNA assessed as downregulation of Gli1 mRNA expression at 100 nM by RT-qPCR analysis; assay type: cell-based
Mus musculus [12] = species on record: Mus musculus; test: Inhibition of hedgehog signaling pathway in mouse NIH/3T3 cells harboring sufu shRNA assessed as downregulation of ptch1 mRNA expression at 100 nM by RT-qPCR analysis; assay type: cell-based
Mus musculus [13] = species on record: Mus musculus; test: Inhibition of hedgehog signaling pathway in mouse Shh Light2 cells harboring Gli1 plasmid assessed as reduction in Gli1-mediated transcriptional activity at 100 nM by luciferase reporter gene assay; assay type: cell-based
Mus musculus [14] = species on record: Mus musculus; test: Inhibition of hedgehog signaling pathway in mouse Shh Light2 cells harboring Gli2 plasmid assessed as reduction in Gli2-mediated transcriptional activity at 100 nM by luciferase reporter gene assay; assay type: cell-based
Medulloblastoma cell = test: Antiproliferative activity against mouse Ptch+/- p53-/- medulloblastoma cells assessed as reduction in cell proliferation up to 30 uM after 72 hrs by MTS assay; assay type: functional, cell-based
Procedure, shortened: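 Tumor cells obtained from ptch+/−;p53−/− medulloblastoma allografts by mechanical mincing and collagenase digestion. Cultured in Neurobasal A with B-27, EGF 20 ng/mL, bFGF 20 ng/mL, nonessential amino acids and N-acetylcysteine 60 μg/mL. Exposed to compounds for 72 h, then proliferation read by MTS assay. Data given as mean ± SD.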

SMILES | IC50 ([1]; Mus musculus) | inhibition (Mus musculus [2]) | also measured
O=C(Nc1cccc2c1OCC1CN(S(=O)(=O)c3ccc(Cl)s3)CCN1C2=O)C1CC1 (stereo unspecified) | 482 nM | 80% | –
O=C(Nc1cccc2c1OCC1CN(S(=O)(=O)c3ccc(Cl)cc3)CCN1C2=O)C1CC1 (stereo unspecified) | > 1000 nM | 35% | –
Cn1ccc(S(=O)(=O)N2CCN3C(=O)c4cccc(NC(=O)C5CC5)c4OCC3C2)n1 (stereo unspecified) | > 1000 nM | 58% | –
COc1ccc(CN2C[C@H]3CN(S(=O)(=O)c4ccc(Cl)cc4)CC[C@H]3Oc3c(NC(=O)C4CC4)cccc3C2=O)cc1 | 200 nM | 92% | –
C[C@H](CO)N1CC2CCN(S(=O)(=O)c3ccc(Cl)cc3)CC2Oc2c(NC(=O)C3CC3)cccc2C1=O (stereo partly specified) [listing 1 of 2 here] | > 1000 nM | – | –
COc1ccc(CN2C[C@@H]3CN(S(=O)(=O)c4ccc(Cl)cc4)CC[C@@H]3Oc3c(NC(=O)C4CC4)cccc3C2=O)cc1 [listing 1 of 2 here] | – | – | IC50 [1]: 12 nM
COc1ccc(CN2C[C@@H]3CN(S(=O)(=O)c4ccc(Cl)cc4)CC[C@@H]3Oc3c(NC(=O)C4CC4)cccc3C2=O)cc1 [listing 2 of 2 here] | – | 117% | –
C[C@H](CO)N1CC2CCN(S(=O)(=O)c3ccc(Cl)cc3)CC2Oc2c(NC(=O)C3CC3)cccc2C1=O (stereo partly specified) [listing 2 of 2 here] | – | 34% | –
Cc1ccc(S(=O)(=O)/C=C/C#N)cc1 | – | – | inhibition (Homo sapiens [3]): Active
Cc1sc2c(c1C)C(c1ccc(Cl)cc1)=N[C@@H](CC(=O)OC(C)(C)C)c1nnc(C)n1-2 | – | – | inhibition (Mus musculus [4]): Active; inhibition (Mus musculus [5]): Active
O=S(=O)(NCCNC/C=C/c1ccc(Br)cc1)c1cccc2cnccc12 | – | – | inhibition (Homo sapiens [6]): Active
COc1ccc(CN2C[C@@H]3CN(S(=O)(=O)c4ccn(C)n4)CC[C@@H]3Oc3c(NC(=O)C4CC4)cccc3C2=O)cc1 (racemic) | 145 nM | 87% | –
O=C(Nc1cccc2c1O[C@H]1CN(S(=O)(=O)c3ccc(Cl)cc3)CC[C@H]1CN(CCO)C2=O)C1CC1 (racemic) | > 1000 nM | 25% | –
COc1ccc(CN2C[C@@H]3CCN(S(C)(=O)=O)C[C@@H]3Oc3c(NC(=O)C4CC4)cccc3C2=O)cc1 (racemic) | > 1000 nM | 45% | –
COc1ccc(CN2C[C@@H]3CCN(S(=O)(=O)c4ccc(NC(C)=O)cc4)C[C@@H]3Oc3c(NC(=O)C4CC4)cccc3C2=O)cc1 (racemic) | 42 nM | 105% | –
O=C(Nc1cccc2c1O[C@H]1CN(S(=O)(=O)c3ccc(Cl)cc3)CC[C@H]1CN(Cc1cccnc1)C2=O)C1CC1 (racemic) | > 1000 nM | 28% | –
COc1ccc(CN2CC3CN(S(=O)(=O)c4ccc(Cl)cc4Cl)CCC3Oc3c(NC(=O)C4CC4)cccc3C2=O)cc1 (racemic) | 33 nM | 107% | –
COc1ccc(CN2C[C@@H]3CCN(S(=O)(=O)C4CCCCC4)C[C@@H]3Oc3c(NC(=O)C4CC4)cccc3C2=O)cc1 (racemic) | > 1000 nM | 42% | –
O=C(Nc1cccc2c1O[C@H]1CN(S(=O)(=O)c3ccc(Cl)cc3)CC[C@H]1CN(CCO)C2=O)C1CCCCC1 (racemic) | > 1000 nM | 32% | –
COc1ccc(CN2C[C@@H]3CCN(S(=O)(=O)c4ccc(Cl)cc4)C[C@@H]3Oc3c(NC(=O)C4CC4)cccc3C2=O)cc1 (racemic) | 304 nM | 97% | –

SMILES | IC50 ([1]; Mus musculus) | inhibition (Mus musculus [2]) | also measured
CN1CCC(N2C[C@@H]3CCN(S(=O)(=O)c4ccc(Cl)cc4)C[C@@H]3Oc3c(NC(=O)C4CC4)cccc3C2=O)CC1 (racemic) | 344 nM | 61% | –
COc1ccc(CN2C[C@@H]3CCN(S(=O)(=O)c4ccc(Cl)s4)C[C@@H]3Oc3c(NC(=O)C4CC4)cccc3C2=O)cc1 (racemic) | 167 nM | 113% | –
COc1ccc(CN2C[C@@H]3CCN(S(=O)(=O)c4ccc(Cl)cc4)C[C@@H]3Oc3ccc(NC(=O)C4CC4)cc3CC2=O)cc1 (racemic) | 502 nM | 60% | –
COc1ccc(CN2C[C@@H]3CCN(C(=O)Nc4ccc(C(F)(F)F)cc4)C[C@@H]3Oc3c(NC(=O)C4CC4)cccc3C2=O)cc1 (racemic) | 292 nM | 100% | –
COc1ccc(CN2C[C@@H]3CN(S(=O)(=O)c4ccc(Cl)cc4)CC[C@@H]3Oc3ccc(NC(=O)C4CC4)cc3CC2=O)cc1 (racemic) | > 1000 nM | 36% | –
COc1ccc(CN2C[C@@H]3CCN(S(=O)(=O)N4CCN(C)CC4)C[C@@H]3Oc3c(NC(=O)C4CC4)cccc3C2=O)cc1 (racemic) | > 1000 nM | 45% | –
COc1ccc(CN2C[C@@H]3CN(S(=O)(=O)c4ccc(Cl)s4)CC[C@@H]3Oc3c(NC(=O)C4CC4)cccc3C2=O)cc1 (racemic) | 46 nM | 108% | –
COc1ccc(CN2CC3CN(C(=O)Nc4ccc(C(F)(F)F)cc4)CCC3Oc3c(NC(=O)C4CC4)cccc3C2=O)cc1 (racemic) | > 1000 nM | 68% | –
COc1ccc(CN2CC3CN(S(=O)(=O)c4ccc(NC(C)=O)cc4)CCC3Oc3c(NC(=O)C4CC4)cccc3C2=O)cc1 (racemic) | 773 nM | 82% | –
COc1ccc(CN2C[C@@H]3CCN(S(=O)(=O)c4ccn(C)n4)C[C@@H]3Oc3ccc(NC(=O)C4CC4)cc3CC2=O)cc1 (racemic) | > 1000 nM | 16% | –
COc1ccc(CN2C[C@@H]3CCN(S(=O)(=O)c4ccc(OC)c(OC)c4)C[C@@H]3Oc3c(NC(=O)C4CC4)cccc3C2=O)cc1 (racemic) | > 1000 nM | 54% | –
COc1ccc(CN2C[C@@H]3CCN(C(=O)c4ccc(Cl)cc4)C[C@@H]3Oc3c(NC(=O)C4CC4)cccc3C2=O)cc1 (racemic) | > 1000 nM | 22% | –
COc1ccc(CN2C[C@@H]3CN(S(=O)(=O)c4ccn(C)n4)CC[C@@H]3Oc3ccc(NC(=O)C4CC4)cc3CC2=O)cc1 (racemic) | > 1000 nM | – | –
COc1ccc(CN2C[C@@H]3CCN(S(=O)(=O)c4ccn(C)n4)C[C@@H]3Oc3c(NC(=O)C4CC4)cccc3C2=O)cc1 (racemic) | 94 nM | 74% | –
COc1ccc(CN2C[C@@H]3CN(S(=O)(=O)c4ccc(Cl)s4)CC[C@@H]3Oc3ccc(NC(=O)C4CC4)cc3CC2=O)cc1 (racemic) | 1620 nM | 65% | –
COc1ccc(CN2C[C@@H]3CCN(S(=O)(=O)c4ccc(Cl)cc4Cl)C[C@@H]3Oc3c(NC(=O)C4CC4)cccc3C2=O)cc1 (racemic) | 766 nM | 102% | –
COc1ccc(CN2C[C@@H]3CCN(C(=O)Nc4ccc(F)cc4F)C[C@@H]3Oc3c(NC(=O)C4CC4)cccc3C2=O)cc1 (racemic) | 26 nM | 100% | –
COc1ccc(CN2CC3CN(C(=O)Nc4ccc(F)cc4F)CCC3Oc3c(NC(=O)C4CC4)cccc3C2=O)cc1 (racemic) | 540 nM | 87% | –
C[C@H](CO)N1CC2CCN(S(=O)(=O)c3ccc(Cl)cc3)CC2Oc2c(NC(=O)C3CC3)cccc2C1=O (single isomer, unassigned; (+)) | – | 40% | –
CS(=O)(=O)c1ccc(C(=O)Nc2ccc(Cl)c(-c3ccccn3)c2)c(Cl)c1 [VISMODEGIB] | 39 nM | 93% | inhibition (Mus musculus [7]): Active; inhibition (Mus musculus [8]): Active; inhibition (Mus musculus [9]): Active; inhibition (Mus musculus [10]): Active; inhibition (Mus musculus [11]): inactive; inhibition (Mus musculus [12]): inactive; inhibition (Mus musculus [13]): inactive; inhibition (Mus musculus [14]): inactive; inhibition (Medulloblastoma cell): Active
